Data as given in ChEMBL document CHEMBL3244072, “Synthesis and antiviral and enzymatic studies of certain 3-deazaguanines and their imidazolecarboxamide precursors” (J Med Chem, 1978).
Calls of active or inactive are those of the source. No cut-off for these calls is given here.

Assays:
[1] = tested on: Influenza B virus; assay: Antiviral activity against Influenza B virus Lee infected in Swiss-Webster mouse assessed as host mean survival days at 50 mg/kg, po qd for 9 days; format: functional, B/Lee/1940
[2] = tested on: Pseudomonas aeruginosa; assay: Antimicrobial activity against Pseudomonas aeruginosa at 0.4 umol/mL by broth microdilution method; format: functional, organism-based
In short: (§1)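 Broth dilution in defined medium against clinical isolates of each organism.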

[3] = tested on: Ehrlich; assay: Inhibition of guanine nucleotide biosynthesis in mouse EAC assessed as [14C]hypoxanthine incorporation at 1 mM after 60 mins by TLC analysis; format: functional; settings: 1 h
In short: (§2)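 Ehrlich ascites tumor cells (about 6 × 10^6 cells/mL) preincubated 20 min at 37 °C with or without 1 mM compound. [14C]hypoxanthine (55 μCi/μmol) then added to 0.1 mM final for 60 min. Label in adenine or guanine nucleotides of the acid-soluble fraction measured by TLC; inhibition calculated against untreated cells.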

[4] = tested on: KB; assay: Antiviral activity against Rhinovirus type 13 infected in human KB cells assessed as inhibition of virus-induced cytopathic effect after 72 hrs relative to control; format: functional, cell-based; settings: Human rhinovirus A13
In short: (§3)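 Cell monolayers (18-24 h) infected with 320 CCID50 of virus; compound added within 15 min at half-log dilutions from 1000 to 1 μg/mL. After 72 h at 37 °C, CPE and cytotoxicity scored microscopically (0-4). Virus rating = sum of (control CPE − treated CPE) over drug levels, halved at any level showing toxicity.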

[5] = tested on: Influenza B virus; assay: Antiviral activity against Influenza B virus Lee infected in Swiss-Webster mouse assessed as host mean survival days at 12.5 mg/kg, po qd for 9 days; format: functional, B/Lee/1940
[6] = tested on: Mus musculus; assay: Toxicity in Influenza B virus Lee infected Swiss-Webster mouse assessed as mortality at 50 mg/kg, po qd for 9 days; format: organism-based; set-up: dose 50 mg/kg, route oral; settings: in vivo, 216 h
[7] = tested on: Candida albicans; assay: Antimicrobial activity against Candida albicans at 0.4 umol/mL by broth microdilution method; format: functional, organism-based; in short: as §1
[8] = tested on: Mus musculus; assay: Toxicity in Influenza B virus Lee infected Swiss-Webster mouse assessed as mortality at 100 mg/kg, po qd for 9 days; format: organism-based; set-up: dose 100 mg/kg, route oral; settings: in vivo, 216 h
[9] = tested on: Microsporum canis; assay: Antimicrobial activity against Microsporum canis at 0.4 umol/mL by broth microdilution method; format: functional, organism-based; in short: as §1
[10] = tested on: Human alphaherpesvirus 1; assay: Antiviral activity against HSV1 infected in human KB cells assessed as inhibition of virus-induced cytopathic effect after 72 hrs relative to control; format: functional, organism-based; in short: as §3
[11] = tested on: Mus musculus; assay: Toxicity in Influenza B virus Lee infected Swiss-Webster mouse assessed as mortality at 12.5 mg/kg, po qd for 9 days; format: organism-based; set-up: dose 12.5 mg/kg, route oral; settings: in vivo, 216 h
[12] = tested on: Influenza B virus; assay: Antiviral activity against Influenza B virus Lee infected in Swiss-Webster mouse assessed as host mean survival days at 3.1 mg/kg, po qd for 9 days; format: functional, B/Lee/1940
[13] = tested on: Ehrlich; assay: Inhibition of adenine nucleotide biosynthesis in mouse EAC assessed as [14C]hypoxanthine incorporation at 1 mM after 60 mins by TLC analysis; format: functional; settings: 1 h; in short: as §2
[14] = tested on: Staphylococcus aureus; assay: Antimicrobial activity against Staphylococcus aureus at 0.4 umol/mL by broth microdilution method; format: functional, organism-based; in short: as §1
[15] = tested on: Epidermophyton floccosum; assay: Antimicrobial activity against Epidermophyton floccosum at 0.4 umol/mL by broth microdilution method; format: functional, organism-based; in short: as §1
[16] = tested on: Trichophyton mentagrophytes; assay: Antimicrobial activity against Trichophyton mentagrophytes at 0.4 umol/mL by broth microdilution method; format: functional, organism-based; in short: as §1
[17] = tested on: KB; assay: Antiviral activity against Adenovirus type 3 infected in human KB cells assessed as inhibition of virus-induced cytopathic effect after 72 hrs relative to control; format: functional, cell-based; settings: Human adenovirus 3; in short: as §3
[18] = tested on: Human respirovirus 3; assay: Antiviral activity against Parainfluenza virus 3 infected in human KB cells assessed as inhibition of virus-induced cytopathic effect after 72 hrs relative to control; format: functional, organism-based; in short: as §3
[19] = tested on: Influenza B virus; assay: Antiviral activity against Influenza B virus Lee infected in Swiss-Webster mouse assessed as host mean survival days at 100 mg/kg, po qd for 9 days; format: functional, B/Lee/1940
[20] = tested on: Vaccinia virus; assay: Antiviral activity against Vaccinia virus infected in human KB cells assessed as inhibition of virus-induced cytopathic effect after 72 hrs relative to control; format: functional, organism-based; settings: Orthopoxvirus vaccinia; in short: as §3
[21] = tested on: Influenza B virus; assay: Antiviral activity against Influenza B virus Lee infected in Swiss-Webster mouse assessed as host mean survival days at 40 mg/kg, po qd for 9 days; format: functional, B/Lee/1940
[22] = tested on: Influenza B virus; assay: Antiviral activity against Influenza B virus Lee infected in Swiss-Webster mouse assessed as host mean survival days at 10 mg/kg, po qd for 9 days; format: functional, B/Lee/1940
[23] = tested on: Influenza B virus; assay: Antiviral activity against Influenza B virus Lee infected in Swiss-Webster mouse assessed as host mean survival days at 2.5 mg/kg, po qd for 9 days; format: functional, B/Lee/1940
[24] = tested on: Human alphaherpesvirus 2; assay: Antiviral activity against HSV2 infected in human KB cells assessed as inhibition of virus-induced cytopathic effect after 72 hrs relative to control; format: functional, organism-based; in short: as §3

Structure (SMILES)	Activity [2]	inhibition at 1000 µM [3] [%]	Activity [4]	Activity [7]	Activity [9]	Activity [10]	inhibition at 1000 µM [13] [%]	Activity [14]	Activity [15]	Activity [16]	Activity [17]	Activity [18]	further results
N#CCc1[nH]cnc1C(N)=O	inactive	39	Active	inactive	inactive	Active	8	inactive	inactive	inactive	Active	Active	Time [1]: >0.3 days; Time [5]: >0.3 days; Activity [6]: Non-toxic; Activity [8]: Non-toxic; Activity [11]: Non-toxic; Time [12]: 0.23 days; Time [19]: 0.118 days
Nc1cc2c(ncn2[C@@H]2O[C@H](CO)[C@@H](O)[C@H]2O)c(=O)[nH]1	inactive	38	Active	inactive	inactive	Active	24	inactive	inactive	inactive	Active	Active	Activity [20]: Active; Time [21]: >0.3 days; Time [22]: >0.3 days; Time [23]: 0.118 days; Activity [24]: Active
